F508del corr = correctors of CFTR F508del function in bronchial epithelial cells; CFBE cells, YFP halide quenching; stimulated with forskolin plus potentiator P3; % fluorescence drop versus neutral controls; activity (quench increase), % at 7.58 µM; 350,000 compounds, 0.36% hits; AID 720511;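 active = mean added fluorescence quench of at least 8% versus neutral control, with both replicates also reaching 8%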;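 note: cells transiently co-express mutant CFTR-F508del with the halide-sensitive YFP; corrector assay measuring rescue of mutant channel to the surface after 24 h compound exposure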
Ecoli rRNA inh = selective bacterial rRNA inhibition in E. coli. E. coli WT GFP vs humanized-ribosome RFP mutants, fluorescence, 24 h; hits give low values; DMSO median 0, no signal -100. GFP signal change (wild-type ribosome), % (no concentration beside the values). 350,000 compounds, 1.6% hits. AID 720706;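 active = significant combined selectivity score with lowered wild-type GFP, culture density cut under 30%, mutant RFP and density less affected; inactive = any of these conditions unmet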
S100A4 MyoIIA = blocks human S100A4 binding to myosin IIA peptide; P26447; S100A4/TAMRA-MyoIIA peptide fluorescence polarization; inhibition, % at 10.7 µM; 360,000 compounds, 0.14% hits;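 active = mean inhibition of at least 70% across replicates, with every replicate also reaching that level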
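Material: human S100A4 monomer with TAMRA-labelled myosin IIA peptide; buffer or medium: HEPES pH 7.2 with CaCl2, KCl, NaCl, DTT, Triton; compound dosing: one concentration per compound; schedule: 5 min incubation before reading; benchmarks: neutral control DMSO, positive control TFP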
SIRT5 block = sirtuin-5 (human) deacylase inhibition; Purified SirT5, succinyl-peptide AMC, trypsin-coupled fluorescence; inhibition, % at 15 µM; 330,000 compounds, 1.1% hits; in the data active = inhibition above about 15%
ERAP1 HTS inh = blocks human ERAP1 aminopeptidase activity | Q9NZ08 | recombinant ERAP1, Leu-AMC fluorescence, 60 min | inhibition, % at 10.7 µM | 340,000 compounds, 0.15% hits | AID 652197;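 active = mean replicate inhibition of at least 30%, or all replicates individually reaching that 30% level; inactive = mean below 30% and not every replicate reaching it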
Target sequence (Q9NZ08 whole entry, looked up): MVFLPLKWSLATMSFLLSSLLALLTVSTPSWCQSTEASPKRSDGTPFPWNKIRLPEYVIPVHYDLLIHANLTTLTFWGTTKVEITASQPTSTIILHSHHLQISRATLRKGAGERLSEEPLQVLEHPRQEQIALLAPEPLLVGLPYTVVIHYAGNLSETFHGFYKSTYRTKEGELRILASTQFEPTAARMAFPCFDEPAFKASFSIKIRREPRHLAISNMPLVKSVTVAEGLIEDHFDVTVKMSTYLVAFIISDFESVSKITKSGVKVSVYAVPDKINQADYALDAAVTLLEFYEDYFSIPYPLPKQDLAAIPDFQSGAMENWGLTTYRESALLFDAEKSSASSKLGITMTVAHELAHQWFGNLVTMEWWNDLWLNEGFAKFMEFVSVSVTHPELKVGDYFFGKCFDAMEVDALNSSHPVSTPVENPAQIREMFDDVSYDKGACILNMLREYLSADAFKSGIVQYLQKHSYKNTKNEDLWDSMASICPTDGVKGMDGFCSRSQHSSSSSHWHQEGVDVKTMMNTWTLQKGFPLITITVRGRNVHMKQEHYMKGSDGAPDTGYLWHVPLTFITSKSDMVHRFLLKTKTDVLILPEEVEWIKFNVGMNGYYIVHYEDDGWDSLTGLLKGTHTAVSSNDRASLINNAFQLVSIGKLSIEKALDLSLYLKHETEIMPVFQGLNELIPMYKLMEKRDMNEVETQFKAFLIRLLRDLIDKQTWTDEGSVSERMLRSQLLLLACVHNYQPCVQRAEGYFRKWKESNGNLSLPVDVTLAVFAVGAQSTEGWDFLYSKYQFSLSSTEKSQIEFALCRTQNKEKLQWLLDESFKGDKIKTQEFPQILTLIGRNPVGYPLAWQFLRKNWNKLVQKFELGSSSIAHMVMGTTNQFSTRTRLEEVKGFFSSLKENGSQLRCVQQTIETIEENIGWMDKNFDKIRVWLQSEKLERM
A number is an active result; ! = not confirmed by another sample. Most compounds without a hit are left out; they make up all but 3.1% or so of the library.

O=C(c1cccc(F)c1)N1CCCC(C(=O)N2CCCCCC2)C1 (stereo not given) was read as F508del corr inactive, Ecoli rRNA inh inactive, S100A4 MyoIIA inactive, SIRT5 block 27.1 and ERAP1 HTS inh inactive.
Screening Cc1ccc(NC(=O)COC(=O)c2nn(-c3ccc(Cl)cc3)cc2O)cc1 returned F508del corr inactive, Ecoli rRNA inh inactive, S100A4 MyoIIA inactive, SIRT5 block inactive and ERAP1 HTS inh inactive.
O=C(COc1cccc(F)c1)NNC(=O)c1cccc(-n2cccc2)c1 was read as F508del corr inactive, Ecoli rRNA inh inactive, S100A4 MyoIIA inactive, SIRT5 block inactive and ERAP1 HTS inh inactive.
Screening C[C@@H]1CN([C@@H](C)CO)S(=O)(=O)c2ccc(C#CC(C)(C)O)cc2O[C@H]1CN(C)Cc1ccc(-c2ccccc2)cc1 returned F508del corr inactive, Ecoli rRNA inh inactive, S100A4 MyoIIA inactive, SIRT5 block inactive and ERAP1 HTS inh inactive.
Screening COc1ccc(NC(=O)C2CCCN(c3cnccn3)C2)c(OC)c1 (stereo not given) returned F508del corr inactive, Ecoli rRNA inh inactive, S100A4 MyoIIA inactive, SIRT5 block 16 and ERAP1 HTS inh inactive.
For C[C@H](CO)N1C[C@H](C)[C@@H](CN(C)Cc2ccc(C(F)(F)F)cc2)Oc2c(NC(=O)c3nc4ccccc4s3)cccc2C1=O the results were F508del corr inactive, Ecoli rRNA inh inactive, S100A4 MyoIIA inactive, SIRT5 block 16 and ERAP1 HTS inh inactive.
For CCN(CC)S(=O)(=O)c1ccc(N2CCOCC2)c(NC(=O)c2ccc(NC(C)=O)cc2)c1 the results were F508del corr inactive, Ecoli rRNA inh inactive, S100A4 MyoIIA inactive, SIRT5 block 15.2 and ERAP1 HTS inh inactive.
Screening COc1cccc(NC(=O)N2CC(=O)N3[C@H](C2)[C@H](c2ccc(C#CCC4CCCC4)cc2)[C@@H]3CO)c1 returned F508del corr inactive, Ecoli rRNA inh inactive, S100A4 MyoIIA inactive, SIRT5 block 25 and ERAP1 HTS inh inactive.
Cc1cc(C)nc(N(C#N)Cc2cccc(Cl)c2)n1 was read as F508del corr 10.5, Ecoli rRNA inh inactive, S100A4 MyoIIA inactive, SIRT5 block inactive and ERAP1 HTS inh inactive.
For O=C(Nc1ccccc1)N[C@@H]1CC[C@@H](CCNS(=O)(=O)c2ccccc2F)O[C@H]1CO the results were F508del corr inactive, Ecoli rRNA inh inactive, S100A4 MyoIIA inactive, SIRT5 block inactive and ERAP1 HTS inh inactive.
O=C1COc2ccc(C(=O)COC(=O)Cc3ccc(Cl)cc3)cc2N1 was read as F508del corr inactive, Ecoli rRNA inh inactive, S100A4 MyoIIA inactive, SIRT5 block inactive and ERAP1 HTS inh inactive.
Screening Cc1noc(C)c1S(=O)(=O)Nc1cccc2c1O[C@H](CN(C)Cc1ccc(Oc3ccccc3)cc1)[C@H](C)CN([C@H](C)CO)C2=O returned F508del corr inactive, Ecoli rRNA inh inactive, S100A4 MyoIIA inactive, SIRT5 block inactive and ERAP1 HTS inh inactive.
Screening C[C@H]1CN([C@@H](C)CO)C(=O)c2cccc(NC(=O)c3nc4ccccc4s3)c2O[C@@H]1CN(C)Cc1ccc(C(F)(F)F)cc1 returned F508del corr inactive, Ecoli rRNA inh inactive, S100A4 MyoIIA inactive, SIRT5 block 21 and ERAP1 HTS inh inactive.
Screening Cc1[nH]c2ccccc2c1/C=N/NC(=O)c1cccs1 returned F508del corr inactive, Ecoli rRNA inh -24.2, S100A4 MyoIIA inactive, SIRT5 block inactive and ERAP1 HTS inh inactive.
`CC(C)(C)OC(=O)N1CCCC(C(=O)Nc2cccc(C(=O)NCCCCc3ccccc3)c2)C1` (stereo not given) gave F508del corr inactive, Ecoli rRNA inh inactive, S100A4 MyoIIA inactive, SIRT5 block 16.5 and ERAP1 HTS inh inactive.
For CO[C@@H]1CN(C)C(=O)c2cc(NC(=O)C3CC3)ccc2OC[C@H](C)N(Cc2ccccc2)C[C@@H]1C the results were F508del corr inactive, Ecoli rRNA inh inactive, S100A4 MyoIIA inactive, SIRT5 block inactive and ERAP1 HTS inh inactive.
C[C@@H]1CN([C@@H](C)CO)C(=O)Cc2cc(NC(=O)CCN3CCOCC3)ccc2O[C@@H]1CN(C)C(=O)Nc1ccc(F)cc1 was read as F508del corr inactive, Ecoli rRNA inh inactive, S100A4 MyoIIA inactive, SIRT5 block inactive and ERAP1 HTS inh inactive.
O=C(NC1CCCCC1)[C@@H]1[C@@H](CO)[C@@H]2Cn3c(cccc3=O)[C@H]1N2CC1CCCCC1 was read as F508del corr inactive, Ecoli rRNA inh inactive, S100A4 MyoIIA inactive, SIRT5 block 19.0 and ERAP1 HTS inh inactive.
O=C(Nc1ccccc1F)N[C@H]1CC[C@H](CCNC(=O)C2CCCC2)O[C@H]1CO was read as F508del corr inactive, Ecoli rRNA inh inactive, S100A4 MyoIIA inactive, SIRT5 block inactive and ERAP1 HTS inh inactive.
For CCN1CCN(c2ccc(S(=O)(=O)N3CCCCC3)cc2NC(=O)c2ccccc2)CC1 the results were F508del corr inactive, Ecoli rRNA inh inactive, S100A4 MyoIIA inactive, SIRT5 block inactive and ERAP1 HTS inh 103.2.
Screening COc1ccc2c3c(n(C)c2c1)[C@@H](CO)NCC31CCN(S(=O)(=O)c2ccc(C)cc2)CC1 returned F508del corr inactive and Ecoli rRNA inh inactive.
`CN(C)c1ccc(C(O)P(=O)(OC2CCCCC2)OC2CCCCC2)cc1` (stereo not given) gave F508del corr inactive, Ecoli rRNA inh -34, S100A4 MyoIIA inactive, SIRT5 block inactive and ERAP1 HTS inh inactive.
`C[C@@H]1CN(C)C(=O)Cc2cc(NS(C)(=O)=O)ccc2O[C@H]1CN(C)C` gave Ecoli rRNA inh inactive.
Screening Cn1c(=O)c(NC2CCCCC2)c2c3c(cccc31)C(=O)c1ccccc1-2 returned F508del corr 16.0, Ecoli rRNA inh inactive, S100A4 MyoIIA inactive, SIRT5 block inactive and ERAP1 HTS inh inactive.
Screening Cc1ccc(S(=O)(=O)Nc2ccc3c(c2)CC(=O)N([C@@H](C)CO)C[C@@H](C)[C@@H](CN(C)S(C)(=O)=O)O3)cc1 returned F508del corr inactive, Ecoli rRNA inh inactive, S100A4 MyoIIA inactive, SIRT5 block inactive and ERAP1 HTS inh inactive.
`CCCC1=NN2C(=N)/C(=C\c3cc(C)n(Cc4ccccc4)c3C)C(=O)N=C2S1` gave F508del corr inactive, Ecoli rRNA inh inactive, S100A4 MyoIIA inactive, SIRT5 block inactive and ERAP1 HTS inh inactive.
Screening O=C(Cc1ccc(Cl)cc1)N1CCc2ccccc2C1 returned F508del corr inactive, Ecoli rRNA inh -28, S100A4 MyoIIA inactive, SIRT5 block inactive and ERAP1 HTS inh inactive.
COc1cccc(C#Cc2cnc3c(c2)C(=O)N([C@H](C)CO)C[C@H](C)[C@@H](CN(C)C(=O)C2CCOCC2)O3)c1 was read as F508del corr inactive, Ecoli rRNA inh inactive, S100A4 MyoIIA inactive, SIRT5 block inactive and ERAP1 HTS inh inactive.
CNC(=O)C[C@@H]1CC[C@@H]2[C@@H](COc3ccc(NC(=O)c4ccc(OC)cc4)cc3C(=O)N2C)O1 was read as F508del corr inactive, Ecoli rRNA inh inactive, S100A4 MyoIIA inactive, SIRT5 block inactive and ERAP1 HTS inh inactive.
